Bioassay records as filed in PubChem BioAssay.
The entries come from a sample that favours hits as a whole.
UPR CHOP act: activators of apoptotic CHOP UPR arm, primary screen, cell-based, CHO-CHOP luciferase reporter, luminescence, uHTS; AID 449763, 2010; UPR activation; percent of tunicamycin response over DMSO baseline; 330,000 tested, 0.34% active; activation, % at 10 µM;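 active means at 10 µM dose, activation of 40% or more, normalized to positive control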;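 further: 100% = tunicamycin at 10 µg/mL and 0% = DMSO alone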
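Material: CHO-CHOP cells, stable luciferase reporter of PERK-eIF2a-CHOP signalling; quantity: 500 reporter cells seeded per well; buffer or medium: F12 medium containing 10% fetal bovine serum; compound: one dose, 10 µM in 0.5% DMSO; incubation: 6 h compound treatment, 37 °C; measured by: Steady-Glo luciferase luminescence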
TLR4 MyD88 comp: inhibitors of TLR4-MyD88 association in cells, primary screen, cell-based, HeLa CL3-4, BLA complementation, FRET ratio; Toll-like receptor 4 (Homo sapiens) + Myeloid differentiation primary response protein …; AID 861, 2007; 200,000 tested, 0.18% active; HeLa CL3-4 TLR4/MyD88 BLA complementation; inhibition, % at 8.4 µM; in the data active means inhibition above about 25%;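 further: 0% = vehicle and 100% = reference inhibitor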
TLR9-MyD88 inh: inhibitors of TLR9-MyD88 association in cells, primary screen, cell-based, CHO, BLA complementation, fluorescence | inhibition, % at 4.98 µM | Toll-like receptor 9 (Homo sapiens) + Myeloid differentiation primary response protein … | AID 504734, 2011 | CCF4 FRET ratio | 340,000 tested, 0.21% active;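 active means inhibition above the mean over all tested compounds plus 3 SD, cut at about 21% in these data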;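 further: 0% = DMSO only wells and 100% = clavulanate BLA inhibitor control wells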
CHOP inh: inhibitors of CHOP promoter induction, primary screen, cell-based, unfolded protein response, luciferase reporter. CHO-K1 CHOP-promoter luciferase, tunicamycin-induced, 15-18 h. inhibition, % at 10 µM. 220,000 tested, 3.8% active. AID 2732, 2010;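 active means compounds that reduced the stress-induced luciferase reporter signal by more than about 70% of percent inhibition, limit read from the data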;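 further: 0% = tunicamycin plus vehicle and 100% = wells without tunicamycin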
XBP1 UPR activ: activators of adaptive XBP1 UPR arm, primary screen, cell-based, CHO-XBP1 luciferase reporter, luminescence, uHTS; activation, % at 20 µM; 330,000 tested, 0.33% active; IRE1-XBP1 UPR activation; percent of tunicamycin response, DMSO as zero;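 active means versus positive control, 20 µM dose yields 30% or more activation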;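 further: 100% = tunicamycin at 10 µg/mL and 0% = DMSO only wells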
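Assay system: CHO-XBP1 luciferase reporter cells; Schedule: 6 h treatment, 37 °C; Detection: glow luminescence from Steady-Glo reagent; Benchmarks: high control tunicamycin 10 µg/mL final, low control DMSO vehicle only.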
NOD2-RIPK2 inh: NOD2-RIPK2 binding disruptors in cells, primary screen, fluorescence, CHO cells, BLA complementation. AID 624267, 2012. 360,000 tested, 0.38% active. inhibition, % at 4.98 µM. Receptor-interacting serine/threonine-protein kinase 2 (Homo sapiens), O43353. CCF4 ratio; in the data active means inhibition above about 21%;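 further: 0% = vehicle only and 100% = reference blocker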
Target sequence (O43353 whole entry, looked up): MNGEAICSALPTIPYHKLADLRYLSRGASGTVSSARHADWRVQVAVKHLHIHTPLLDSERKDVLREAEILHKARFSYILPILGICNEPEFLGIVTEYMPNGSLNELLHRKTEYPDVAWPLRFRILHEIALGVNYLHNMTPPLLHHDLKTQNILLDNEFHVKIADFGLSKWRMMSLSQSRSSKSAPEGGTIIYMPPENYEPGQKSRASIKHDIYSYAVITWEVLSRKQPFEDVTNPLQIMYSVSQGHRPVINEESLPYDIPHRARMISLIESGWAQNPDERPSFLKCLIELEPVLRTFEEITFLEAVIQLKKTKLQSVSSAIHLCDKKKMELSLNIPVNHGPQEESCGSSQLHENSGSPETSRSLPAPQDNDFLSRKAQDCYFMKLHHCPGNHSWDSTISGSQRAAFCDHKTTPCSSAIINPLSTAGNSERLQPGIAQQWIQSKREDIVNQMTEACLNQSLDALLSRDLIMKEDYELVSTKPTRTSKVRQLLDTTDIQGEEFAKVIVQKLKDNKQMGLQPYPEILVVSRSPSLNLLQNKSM
Active calls of the source: *; nt = no result shown; ! = a repeat was not active.

SMILES | UPR CHOP act | TLR4 MyD88 comp | TLR9-MyD88 inh | CHOP inh | XBP1 UPR activ | NOD2-RIPK2 inh
O=C(COc1ccc(Cl)cc1)Nc1ccc(N2CCN(C(=O)c3ccco3)CC2)cc1 | 3.0 | -5.1 | 5.7 | 73.6* | -5.8 | -34.6
Cc1cc(=O)oc(C)c1C(=O)OCC(=O)c1ccc2ccccc2c1 | -0.7 | -3.1 | -7.4 | 70.9* | -3.0 | -7.5
O=C1c2ccccc2C(Nc2ccc(Cl)cn2)N1Cc1ccccc1 (stereo not given) | 0.1 | 1.3 | -7.7 | 80.3* | -1.6 | -9.1
Cc1ccccc1/C=C/C1=NCCN1 | 0.8 | nt | -4.3 | 98.5* | -4.2 | -12.2
Cc1ccccc1N/N=C/c1sc(=O)n(Cc2cccc(C(=O)O)c2)c1Cl | 2.9 | nt | 3.1 | 69.6 | -1.4 | -4.8
CC(=O)NC(c1ccccc1)c1nc(-c2cccc(C#N)c2)cs1 (stereo not given) | nt | nt | nt | nt | nt | 0.4
COc1ccccc1N1CCN(Cc2nc(N)nc(Nc3ccc(C)c(Cl)c3)n2)CC1 | 1.9 | 10.2 | -5.0 | 76.4* | 4.4 | -4.4
N#C/C(=C\c1ccc(OCc2ccc(C(=O)O)cc2)cc1)C(=O)N1CCOCC1 | -9.0 | 8.1 | 2.9 | 81.8* | -5.1 | -6.0
Cc1csc(NC(=O)C2CCCN(S(=O)(=O)c3ccc(Br)s3)C2)n1 (stereo not given) | -5.7 | -3.8 | -1.7 | 70.1* | -0.6 | 1.4
CN[C@@H](CO)C(=O)NC[C@H]1O[C@@H](n2cc(C)c(=O)[nH]c2=O)C[C@@H]1O | nt | nt | 4.7 | nt | nt | -5.2
COc1cccc(-c2csc(N3CCN(C(=S)Nc4ccccc4)CC3)n2)c1 | 1.1 | 7.9 | -1.2 | 39.4 | -1.1 | 6.2
COc1ccc(-c2noc(CCC(=O)N3CCN(c4ccccc4C(F)(F)F)CC3)n2)cc1 | -0.3 | nt | 3.3 | nt | -0.2 | -2.5
OCCN1CCN(c2ncnc3c2ncn3[C@H]2CN(Cc3ccc4c(c3)OCO4)C[C@@H](CO)O2)CC1 | nt | nt | nt | nt | nt | -1.1
CC1CC(C)CN(CC(C)(C)NS(=O)(=O)c2ccc(Cl)cc2)C1 (stereo not given) | 1.9 | 8.2 | 2.3 | 93.8* | -0.1 | -2.3
O=C1Nc2ccccc2/C1=C\c1cccn1-c1ccc(OC(F)(F)F)cc1 | 0.4 | 10.4 | -10.7 | 93.5* | -2.2 | -2.1
CCc1nc2ccc(C(=O)Nc3cccc(OCC(=O)N(C)C)c3)cn2c1N(CC)CCOC | nt | nt | nt | nt | nt | -14.7
O=C(O)c1ccc(C2NCC(c3ccccc3Cl)c3c2[nH]c2ccccc32)cc1 (stereo not given) | -2.6 | -14.0 | 7.1 | 5.4 | 2.1 | -8.7
c1cnc2c(c1)ccc1cccnc12 | 0.3 | 4.7 | 6.3 | 73.5*! | 0.8 | 3.3
CCOC(=O)c1c(CSc2ccc(C)cc2)oc2ccc(O)cc12 | 0.6 | -13.6 | -7.3 | 106.6* | 4.2 | -1.0
C=Cc1ccc(Cn2c(C)c(C(=O)NCc3cccc(C)c3)sc2=O)cc1 | nt | nt | nt | nt | nt | -0.1
O=C(O)C1C(c2ccccc2)=C1c1ccc(Br)cc1 (stereo not given) | nt | nt | 2.6 | nt | nt | -0.3
COc1ccc(C(=O)N/C(=C\c2cn(S(=O)(=O)N(C)C)c3ccccc23)C(=O)N2CCN(C)CC2)cc1OC | nt | nt | -2.7 | nt | nt | -11.4
COc1cccc(CN2C(=O)c3ccccc3S2(=O)=O)c1 | 0.5 | nt | 10.0 | nt | 1.7 | -7.6
CCn1c(CC(=O)Nc2ccc(C)c(Cl)c2)nnc1SCC(=O)Nc1nc(C)cs1 | -1.2 | -6.6 | 7.8 | 78.5* | 0.7 | -11.4
COc1ccc2cc3c(N)nn(C(=O)c4cccc([N+](=O)[O-])c4)c3nc2c1 | -0.7 | 4.7 | -1.7 | 76.5* | -0.4 | 8.0
SMILES | UPR CHOP act | TLR4 MyD88 comp | TLR9-MyD88 inh | CHOP inh | XBP1 UPR activ | NOD2-RIPK2 inh
Cc1cccc(N2CCN(C(=O)Cc3cn(C)c4ccccc34)CC2)c1C | -0.4 | -2.4 | 5.3 | 82.3* | 0.0 | -6.1
CCOC(=O)c1c(NC(=O)CN2CCN(C(=O)c3ccco3)CC2)sc2c1CCCC2 | 1.4 | -17.6 | 2.6 | 86.2* | -1.0 | 1.9
C#CCNC(=O)C[C@@H]1C[C@@]2(C(=O)OCC)CCC=C2N(Cc2ccco2)C1=O | nt | nt | nt | nt | nt | 10.0
CCNC(=S)N/N=C/c1cn(Cc2ccccc2F)c2ccccc12 | 0.6 | 9.3 | 3.3 | 77.1* | 2.8 | -9.4
Cn1c2ccccc2c2cnn(CC(=O)Nc3ccc(F)cc3F)c(=O)c21 | 1.0 | nt | -0.5 | 88.1* | -3.1 | -3.4
O=C(CSc1nnc(-c2cc3ccccc3cc2O)n1Cc1ccco1)c1ccc(F)cc1 | 1.3 | 3.8 | -5.3 | 84.5* | 1.1 | 1.6
CC(NC(=O)CSc1nnc2n1CCCCC2)c1ccccc1Cl (stereo not given) | -0.7 | nt | 0.0 | nt | 0.1 | 3.9
Oc1ccccc1Oc1c(F)c(F)nc(N2CCCC2)c1F | -0.9 | -3.0 | 4.2 | 93.5* | 3.9 | 3.6
CC(C)(C)OC(=O)NCCCC[C@H](NC(=O)c1[nH]cnc1C(=O)Nc1ccc(Cl)cc1)C(=O)OC(C)(C)C | 3.4 | nt | 2.1 | -2.1 | 6.5 | -2.7
Cc1c(NC2=CC(=O)CC(C)(C)C2)ccc([N+](=O)[O-])c1C | -0.9 | -9.9 | -2.1 | 85.0* | -1.4 | 2.8
COc1cccc(N2CCN(c3ncnc4c3cnn4-c3ccc(C)cc3C)CC2)c1 | -6.6 | 1.9 | -6.9 | 98.4* | -9.3 | 0.0
COc1ccc(NC(=O)c2cc(-c3cc(C)cc(F)c3)n[nH]2)cc1OC | nt | nt | nt | nt | nt | 4.4
COc1ccc(-c2ccc(C#N)c(OC)n2)cc1 | 1.1 | 22.1 | nt | 34.9 | -0.9 | 0.8
CCN1C(=O)/C(=C\c2cccn2-c2ccc([N+](=O)[O-])cc2)N(CC)C1=S | -1.1 | 3.0 | 4.3 | 74.4* | 9.8 | -3.9
C/C(=N\NC(=O)COc1ccc(C)cc1C(C)C)c1ccc(-n2ccnc2)cc1 | 8.9 | -9.0 | -6.1 | 93.0* | 3.3 | -3.1
